The test system of data set [1] is Mus musculus. Kind of data set: Evaluated in vivo for toxic deaths of mice at 5.60 mg/kg for 12 days by intraperitoneal treatment on COLO 205 colon cell line. The format is toxicity, organism-based. On the set-up: dose 5.6 mg/kg, route intraperitoneal. Conditions: ip, 5.6 mg/kg, 288 h. A digest of the protocol: (§1)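 Nude mice carrying subcutaneous human tumor xenografts, tested at NCI Bethesda; compound given on the stated schedule, intraperitoneally (IP) or intravenously (IV). Three dose levels were tested, and the table reports only the optimal one. Toxic deaths are scored per treatment group alongside tumor weight end points.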

Data set [2] concerns Mus musculus. Kind of data set: Evaluated in vivo for toxic deaths of mice at 5.60 mg/kg for 24 (38) days by intraperitoneal treatment on MDA-MB-435 breast […] cell line. Conditions: ip, 5.6 mg/kg. On the set-up: dose 5.6 mg/kg, route intraperitoneal. The format is toxicity, organism-based. A digest of the protocol: as §1
Data set [3] relates to Mus musculus. Kind of data set: Evaluated in vivo for toxic deaths of mice at 5.60 mg/kg for 5 days by intraperitoneal treatment on HCT-15 colon cell line. The format is toxicity, organism-based. Details: dose 5.6 mg/kg, route intraperitoneal. Conditions: ip, 5.6 mg/kg, 120 h. The method in brief:
as §1

The test system of data set [4] is Mus musculus. Kind of data set: Evaluated in vivo for percent growth delay in mice at 5.60 mg/kg for 7 days by intraperitoneal treatment on AS283 lymphoma cell line. To be noted: dose 5.6 mg/kg. The format is functional.
Data set [5] in a line: Tested for cytotoxicity (lethal concentration) of compound, activity expressed as MID log LC50. The format is functional. A digest of the protocol: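 MID is the calculated mean of LC50 concentrations (M) across the cell line panel, where LC50 is the half-lethal concentration. It is reported as a log value.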
Data set [6] is described as follows: Evaluated in vivo for intraperitoneal score in hallow fiber assay. The format is functional. A digest of the protocol: (§2)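 NCI hollow fiber preliminary in vivo assay; scores recorded separately for intraperitoneal (ip) and subcutaneous (sc) fiber implantation sites, with an activity criterion applied (Y/N). Procedure detailed in prior work.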
The nature of data set [7]: Evaluated in vivo for intraperitoneal + subcutaneous score in hallow fiber assay. The format is functional. A digest of the protocol:
as §2

The nature of data set [8]: Evaluated in vivo for subcutaneous score in hallow fiber assay. The format is functional. The method in brief: as §2
Data set [9] deals with Mus musculus. Kind of data set: Evaluated in vivo for percent of tumor weight in treated/control of mice at 5.60 mg/kg by intraperitoneal treatment. Conditions: dose 5.6 mg/kg.
In data set [10] the test system is Mus musculus. Kind of data set: Evaluated in vivo for toxic deaths of mice at 8.40 mg/kg for 8 days by intraperitoneal treatment on UACC-62 melanoma cell line. To be noted: ip, 8.4 mg/kg, 192 h.
The test system of data set [11] is Mus musculus. Kind of data set: Evaluated in vivo for toxic deaths of mice at 3.35 mg/kg for 7 days by intraperitoneal treatment on SK-MEL-28 melanoma cell line. Conditions: ip, 168 h.
Data set [12] relates to Mus musculus. Kind of data set: Evaluated in vivo for percent growth delay in mice at 5.60 mg/kg for 11 days by intraperitoneal treatment on A498 renal cell line. Conditions: dose 5.6 mg/kg.
The test system of data set [13] is Mus musculus. Kind of data set: Evaluated in vivo for percent growth delay in mice at 5.60 mg/kg for 8 days by intraperitoneal treatment on COLO 205 colon cell line. To be noted: dose 5.6 mg/kg.
The subject of data set [14] is Mus musculus. Kind of data set: Evaluated in vivo for percent growth delay in mice at 8.40 mg/kg for 8 days by intraperitoneal treatment on UACC-62 melanoma cell line. To be noted: dose 8.4 mg/kg.
Data set [15] concerns Mus musculus. Kind of data set: Evaluated in vivo for percent growth delay in mice at 3.35 mg/kg for 7 days by intraperitoneal treatment on SK-MEL-28 melanoma cell line.
In data set [16] the test system is Mus musculus. Kind of data set: Evaluated in vivo for percent growth delay in mice at 5.60 mg/kg for 15 days by intraperitoneal treatment on UACC-257 melanoma cell line. Conditions: dose 5.6 mg/kg.
For data set [17], the system named is Mus musculus. Kind of data set: Evaluated in vivo for toxic deaths of mice at 3.35 mg/kg for 10 days by intraperitoneal treatment on NCI-H522 non-small cell lung cell line. Conditions: ip, 240 h.
Data set [18] deals with Mus musculus. Kind of data set: Evaluated in vivo for percent growth delay in mice at 3.35 mg/kg for 10 days by intraperitoneal treatment on NCI-H522 non-small cell lung cell line.
For data set [19], the system named is Mus musculus. Kind of data set: Evaluated in vivo for percent treated/control of mice at 3.35 mg/kg for 10 days by intraperitoneal treatment on NCI-H522 non-small cell lung cell line.
For data set [20], the system named is Mus musculus. Kind of data set: Evaluated in vivo for percent of tumor weight in treated/control of mice 5.60 at mg/kg for 11 days by intraperitoneal treatment on A498 renal cell line.
For data set [21], the system named is Mus musculus. Kind of data set: Evaluated in vivo for percent of tumor weight in treated/control of mice at 5.60 mg/kg for 8 days by intraperitoneal treatment on COLO 205 colon cell line. Conditions: dose 5.6 mg/kg.
Data set [22] deals with Mus musculus. Kind of data set: Evaluated in vivo for percent of tumor weight in treated/control of mice at 8.40 mg/kg for 8 days by intraperitoneal treatment on UACC-62 melanoma cell line. Conditions: dose 8.4 mg/kg.
Data set [23] has as its system Mus musculus. Kind of data set: Evaluated in vivo for percent of tumor weight in treated/control of mice at 3.35 mg/kg for 7 days by intraperitoneal treatment on SK-MEL-28 melanoma cell line.

The structures appear in SMILES notation.

This is an account of results in ChEMBL document CHEMBL1145016, “Synthesis and antitumor activity of conjugates of muramyldipeptide or normuramyldipeptide with hydroxyacridine/acridone derivatives” (J Med Chem, 2003).

Consider `CC(=O)N[C@@H]1[C@H](OCc2ccccc2)OC(CO)C(O)[C@H]1OC(C)C(=O)N[C@H](C)C(=O)N[C@H](CCC(=O)OCCCNc1c2ccccc2nc2cccc([N+](=O)[O-])c12)C(N)=O` (stereo partly drawn), for which the Toxic deaths is given as 1 with Mus musculus [1]; 1 with Mus musculus [2]; 2 in the data set on Mus musculus [3]; 0 in the data set on Mus musculus [10]; 0 in the data set on Mus musculus [11]; 1 with Mus musculus [17]. Moreover, the “Growth delay (T-C/C)” value in the data set with Mus musculus [4] is 16%; in the data set on Mus musculus [12], 3%; in the data set with Mus musculus [13] it was -7%; in the data set on Mus musculus [14], 107%; in the data set on Mus musculus [15], -3%; in the data set with Mus musculus [16], 1%. The “Growth delay (T-C/C)” value in the data set on Mus musculus [18] came out at 1%. The “MID log LC50” value in data set [5] is on record as 5.78 M. The Score is on record as 2 in [6], 4 in data set [7] and 2 in [8]. The Tumor weight in the data set with Mus musculus [9] came out at 60%; in the data set on Mus musculus [19], 89%; in the data set on Mus musculus [20], 68%; in the data set on Mus musculus [21], 65%; with Mus musculus [22], 1%; with Mus musculus [23], 105%.
